Converted amounts (≈) assume the structure as drawn.
Tests used:
Assay type in all cases: functional
[1] = test system: Candida albicans; test: Antimicrobial activity against Candida albicans after 24 hrs by broth microdilution method
[2] = test system: Stenotrophomonas maltophilia; test: Antimicrobial activity against Stenotrophomonas maltophilia after 24 hrs by broth microdilution method
Summary of the method: (§1)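 MICs determined by two-fold broth microdilution following CLSI guidelines (M100-S22), with compound concentrations of […] in the well. Every well except the blank was inoculated with the test bacterium and incubated at 37 °C for 24 h. MIC was taken as the lowest concentration with no visible growth.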

[3] = test system: Acinetobacter baumannii; test: Antimicrobial activity against Acinetobacter baumannii after 24 hrs by broth microdilution method; summary of the method: as §1
[4] = test system: Escherichia coli; test: Antimicrobial activity against Escherichia coli after 24 hrs by broth microdilution method; summary of the method: as §1
[5] = test system: Bacillus subtilis; test: Antimicrobial activity against Bacillus subtilis after 24 hrs by broth microdilution method; summary of the method: as §1
[6] = test system: Staphylococcus aureus; test: Antimicrobial activity against Staphylococcus aureus after 24 hrs by broth microdilution method; summary of the method: as §1

| SMILES | MIC [1] [µg/mL] | MIC [2] [µg/mL] | MIC [3] [µg/mL] | MIC [4] [µg/mL] | MIC [5] [µg/mL] | MIC [6] [µg/mL] |
| --- | --- | --- | --- | --- | --- | --- |
| COc1ccc(Nc2nn3cnnc3c3ccccc23)cc1 | > 128 | > 128 | > 128 | > 128 | > 128 | 128 (≈ 439 µM) |
| OC(Cn1cncn1)(Cn1cncn1)c1ccc(F)cc1F [FLUCONAZOLE] | 1 (≈ 3.27 µM) |  |  |  |  |  |
| Cc1nnc2c3ccccc3c(Nc3ccccc3Cl)nn12 | > 128 | > 128 | > 128 | > 128 | > 128 | 32 (≈ 103 µM) |
| Fc1ccc(Nc2nn3cnnc3c3ccccc23)cc1 | > 128 | > 128 | > 128 | > 128 | > 128 | 64 (≈ 229 µM) |
| Fc1ccc(Nc2nn3c(-c4ccccc4)nnc3c3ccccc23)cc1 | > 128 | > 128 | > 128 | > 128 | > 128 | 16 (≈ 45 µM) |
| c1ccc2c(c1)c(N1CCNCC1)nn1cnnc21 | > 128 | > 128 | > 128 | > 128 | > 128 | > 128 |
| C[C@H]1COc2c(N3CCN(C)CC3)c(F)cc3c(=O)c(C(=O)O)cn1c23.C[C@H]1COc2c(N3CCN(C)CC3)c(F)cc3c(=O)c(C(=O)O)cn1c23.O [LEVOFLOXACIN] |  | 0.5 | 0.25 | 0.25 | 1 | 0.5 |
| Cc1ccc(Nc2nn3c(-c4ccccc4)nnc3c3ccccc23)cc1 | > 128 | > 128 | > 128 | > 128 | > 128 | 32 (≈ 91.1 µM) |
| c1ccc(-c2nnc3c4ccccc4c(N4CCNCC4)nn23)cc1 | 32 (≈ 96.9 µM) | 32 (≈ 96.9 µM) | 64 (≈ 194 µM) | 128 (≈ 387 µM) | 64 (≈ 194 µM) | 32 (≈ 96.9 µM) |
| COc1ccc(Nc2nn3c(C)nnc3c3ccccc23)cc1 | > 128 | > 128 | > 128 | > 128 | > 128 | 16 (≈ 52.4 µM) |
| Clc1ccc(Nc2nn3cnnc3c3ccccc23)cc1 | > 128 | > 128 | > 128 | > 128 | > 128 | 32 (≈ 108 µM) |
| Cc1ccc(Nc2nn3cnnc3c3ccccc23)cc1 | > 128 | > 128 | > 128 | > 128 | > 128 | 32 (≈ 116 µM) |
| Cc1nnc2c3ccccc3c(N3CC(C)CC(C)C3)nn12 (stereo not drawn) | > 128 | > 128 | > 128 | > 128 | 64 (≈ 217 µM) | 32 (≈ 108 µM) |
| Cc1ccc(Nc2nn3c(C)nnc3c3ccccc23)cc1 | > 128 | > 128 | > 128 | > 128 | > 128 | 64 (≈ 221 µM) |
